{"source": "ChEMBL document CHEMBL2311390", "about": "“Synthesis and preliminary evaluation of pharmacological properties of some piperazine derivatives of xanthone” (Bioorg Med Chem, 2013)", "key": {"[1]": {"target": "T1, Adrenergic receptor alpha-1 (Rattus norvegicus, UniProt P15823+P23944+P43140)", "T1 sequence (P15823 whole entry)": "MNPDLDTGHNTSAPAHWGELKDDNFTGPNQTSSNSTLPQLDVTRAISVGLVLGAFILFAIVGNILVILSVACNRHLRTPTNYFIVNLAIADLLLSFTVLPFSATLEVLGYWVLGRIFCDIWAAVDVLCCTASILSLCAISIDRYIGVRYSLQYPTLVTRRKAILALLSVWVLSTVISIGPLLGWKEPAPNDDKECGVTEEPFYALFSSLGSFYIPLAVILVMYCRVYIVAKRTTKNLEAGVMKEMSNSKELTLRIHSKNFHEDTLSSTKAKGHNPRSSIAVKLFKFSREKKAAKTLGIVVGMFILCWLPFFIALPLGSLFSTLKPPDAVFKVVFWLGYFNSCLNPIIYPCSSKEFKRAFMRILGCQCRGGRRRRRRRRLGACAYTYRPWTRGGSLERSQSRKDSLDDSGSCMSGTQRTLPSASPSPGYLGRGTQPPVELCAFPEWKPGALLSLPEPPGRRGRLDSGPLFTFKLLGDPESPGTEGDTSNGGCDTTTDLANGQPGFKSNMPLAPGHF", "T1 sequence (P23944 whole entry)": "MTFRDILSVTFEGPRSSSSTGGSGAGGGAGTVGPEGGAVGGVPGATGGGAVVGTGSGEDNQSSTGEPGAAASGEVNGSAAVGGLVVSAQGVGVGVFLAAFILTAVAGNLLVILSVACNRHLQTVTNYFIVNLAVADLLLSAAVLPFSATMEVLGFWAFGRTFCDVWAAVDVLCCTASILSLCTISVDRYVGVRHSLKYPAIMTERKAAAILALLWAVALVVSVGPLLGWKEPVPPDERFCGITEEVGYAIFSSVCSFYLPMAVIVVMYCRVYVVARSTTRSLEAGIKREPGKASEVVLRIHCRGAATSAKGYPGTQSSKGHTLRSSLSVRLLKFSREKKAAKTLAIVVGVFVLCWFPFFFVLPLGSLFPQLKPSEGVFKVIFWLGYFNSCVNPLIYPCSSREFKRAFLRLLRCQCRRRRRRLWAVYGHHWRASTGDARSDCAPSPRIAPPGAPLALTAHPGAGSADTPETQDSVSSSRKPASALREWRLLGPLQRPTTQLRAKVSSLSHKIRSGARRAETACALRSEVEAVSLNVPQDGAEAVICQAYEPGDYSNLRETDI", "T1 sequence (P43140 whole entry)": "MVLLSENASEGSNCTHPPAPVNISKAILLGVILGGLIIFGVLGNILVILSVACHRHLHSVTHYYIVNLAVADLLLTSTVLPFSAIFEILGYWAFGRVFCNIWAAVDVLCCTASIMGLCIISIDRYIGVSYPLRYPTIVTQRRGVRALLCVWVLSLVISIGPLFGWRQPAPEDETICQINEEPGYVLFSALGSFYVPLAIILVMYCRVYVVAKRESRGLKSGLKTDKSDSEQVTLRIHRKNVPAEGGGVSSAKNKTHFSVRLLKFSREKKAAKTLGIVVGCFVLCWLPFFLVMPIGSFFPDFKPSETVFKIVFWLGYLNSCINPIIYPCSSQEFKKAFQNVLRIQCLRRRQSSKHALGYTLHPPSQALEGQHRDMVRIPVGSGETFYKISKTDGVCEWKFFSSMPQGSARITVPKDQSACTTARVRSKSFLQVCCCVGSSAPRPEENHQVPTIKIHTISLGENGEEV", "assay": "Displacement of [3H]-prazosin from alpha1-adrenergic receptor in rat cerebral cortex by liquid scintillation counting", "format": "tissue-based", "how_it_was_run": "(§1)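 Rat cerebral cortex was homogenised in ice-cold 50 mM Tris-HCl pH 7.6 and spun at 20,000 g for 20 min at 0–4 °C, then washed once. Radioligands: [3H]prazosin 0.2 nM for α1, [3H]clonidine 2 nM for α2, [3H]CGP-12177 0.2 nM for β1. Test compounds were run at 7–8 concentrations from 10^-11 to 10^-4 M. Nonspecific binding was defined with phentolamine (α1), clonidine (α2) or propranolol (β1). Counting was by liquid scintillation, in duplicate. Ki was derived by Cheng–Prusoff from 2–3 experiments.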"}, "[2]": {"target": "T2, Adrenergic receptor alpha-2 (Rattus norvegicus, UniProt P22086+P19328+P22909)", "T2 sequence (P22086 whole entry)": "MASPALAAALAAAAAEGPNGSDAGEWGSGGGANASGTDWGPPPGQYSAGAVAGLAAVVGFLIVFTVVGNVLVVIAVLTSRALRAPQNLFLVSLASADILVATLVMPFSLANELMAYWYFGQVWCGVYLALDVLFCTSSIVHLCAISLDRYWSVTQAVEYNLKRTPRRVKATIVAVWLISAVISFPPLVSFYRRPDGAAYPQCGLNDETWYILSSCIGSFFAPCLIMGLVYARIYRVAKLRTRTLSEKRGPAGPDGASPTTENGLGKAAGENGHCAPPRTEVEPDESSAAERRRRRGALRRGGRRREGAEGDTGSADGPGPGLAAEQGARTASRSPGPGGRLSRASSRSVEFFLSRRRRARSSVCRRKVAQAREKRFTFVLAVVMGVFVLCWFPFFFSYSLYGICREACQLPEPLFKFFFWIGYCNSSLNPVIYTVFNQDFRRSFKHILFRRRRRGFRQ", "T2 sequence (P19328 whole entry)": "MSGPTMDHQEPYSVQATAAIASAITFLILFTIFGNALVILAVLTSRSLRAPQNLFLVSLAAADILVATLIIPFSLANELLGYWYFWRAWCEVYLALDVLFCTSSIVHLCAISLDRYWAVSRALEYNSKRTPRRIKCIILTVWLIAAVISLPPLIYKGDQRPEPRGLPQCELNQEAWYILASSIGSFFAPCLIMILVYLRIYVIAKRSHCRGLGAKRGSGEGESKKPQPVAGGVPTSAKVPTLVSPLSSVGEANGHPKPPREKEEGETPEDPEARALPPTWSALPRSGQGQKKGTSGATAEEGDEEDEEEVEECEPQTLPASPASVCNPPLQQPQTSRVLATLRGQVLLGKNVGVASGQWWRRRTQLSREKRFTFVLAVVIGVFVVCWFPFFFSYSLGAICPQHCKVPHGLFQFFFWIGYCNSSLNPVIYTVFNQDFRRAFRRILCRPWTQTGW", "T2 sequence (P22909 whole entry)": "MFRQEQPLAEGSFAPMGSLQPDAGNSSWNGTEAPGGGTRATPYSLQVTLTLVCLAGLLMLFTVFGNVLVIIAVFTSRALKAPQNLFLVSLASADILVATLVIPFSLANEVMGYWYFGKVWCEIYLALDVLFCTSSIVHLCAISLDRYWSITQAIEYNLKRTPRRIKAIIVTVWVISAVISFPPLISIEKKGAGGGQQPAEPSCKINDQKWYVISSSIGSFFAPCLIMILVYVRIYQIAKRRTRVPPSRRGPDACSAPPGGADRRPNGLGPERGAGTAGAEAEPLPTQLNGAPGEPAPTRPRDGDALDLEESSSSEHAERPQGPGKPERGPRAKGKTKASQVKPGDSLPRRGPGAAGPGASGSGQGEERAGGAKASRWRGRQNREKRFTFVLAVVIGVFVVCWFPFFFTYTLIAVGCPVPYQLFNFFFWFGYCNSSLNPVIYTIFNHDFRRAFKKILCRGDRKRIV", "assay": "Displacement of [3H]clonidine from alpha2-adrenergic receptor in rat cerebral cortex by liquid scintillation counting", "format": "tissue-based", "how_it_was_run": "as §1"}}, "data": [{"smiles": "COc1ccccc1N1CCN(CCCOc2cccc3c(=O)c4ccccc4oc23)CC1.Cl", "values": [{"measurement": "Ki", "setting": "[1]", "result": 4, "unit": "nM"}, {"measurement": "Ki", "setting": "[2]", "result": 695, "unit": "nM"}]}, {"smiles": "COc1ccccc1N1CCN(CC(COc2cccc3c(=O)c4ccccc4oc23)OC(C)=O)CC1.Cl", "note": "(racemic)", "values": [{"measurement": "Ki", "setting": "[1]", "result": 50, "unit": "nM"}, {"measurement": "Ki", "setting": "[2]", "result": 2100, "unit": "nM"}]}, {"smiles": "COc1ccccc1N1CCN(CC(O)COc2cccc3c(=O)c4ccccc4oc23)CC1.Cl", "note": "(racemic)", "values": [{"measurement": "Ki", "setting": "[1]", "result": 18, "unit": "nM"}, {"measurement": "Ki", "setting": "[2]", "result": 4260, "unit": "nM"}]}, {"smiles": "Cl.Cl.Cl.O=c1c2ccc(Cl)cc2oc2c(OCC(O)CN3CCN(CCOc4ccccc4)CC3)cccc12", "note": "(racemic)", "values": [{"measurement": "Ki", "setting": "[1]", "result": 506, "unit": "nM"}, {"measurement": "Ki", "setting": "[2]", "result": 450, "unit": "nM"}]}, {"smiles": "Cl.Cl.Cl.O=c1c2ccc(Cl)cc2oc2c(OCC(O)CN3CCN(C/C=C/c4ccccc4)CC3)cccc12", "note": "(racemic)", "values": [{"measurement": "Ki", "setting": "[1]", "result": 1100, "unit": "nM"}, {"measurement": "Ki", "setting": "[2]", "result": 3400, "unit": "nM"}]}, {"smiles": "Cl.Cl.Cl.O=c1c2ccc(Cl)cc2oc2c(OCC(O)CN3CCN(Cc4ccccc4)CC3)cccc12", "note": "(racemic)", "values": [{"measurement": "Ki", "setting": "[1]", "result": 614, "unit": "nM"}, {"measurement": "Ki", "setting": "[2]", "result": 7700, "unit": "nM"}]}, {"smiles": "Cl.Cl.O=c1c2ccccc2oc2c(OCC(O)CN3CCN(C/C=C/c4ccccc4)CC3)cccc12", "note": "(racemic)", "values": [{"measurement": "Ki", "setting": "[1]", "result": 677, "unit": "nM"}, {"measurement": "Ki", "setting": "[2]", "result": 634, "unit": "nM"}]}]}
